Experimental data from different studies.
Each line is one published result; the experiments were not run side by side.
Target: Protein kinase C epsilon type (PRKCE, Homo sapiens, UniProt Q02156)
Sequence (Q02156 1-737, as in one of the studies): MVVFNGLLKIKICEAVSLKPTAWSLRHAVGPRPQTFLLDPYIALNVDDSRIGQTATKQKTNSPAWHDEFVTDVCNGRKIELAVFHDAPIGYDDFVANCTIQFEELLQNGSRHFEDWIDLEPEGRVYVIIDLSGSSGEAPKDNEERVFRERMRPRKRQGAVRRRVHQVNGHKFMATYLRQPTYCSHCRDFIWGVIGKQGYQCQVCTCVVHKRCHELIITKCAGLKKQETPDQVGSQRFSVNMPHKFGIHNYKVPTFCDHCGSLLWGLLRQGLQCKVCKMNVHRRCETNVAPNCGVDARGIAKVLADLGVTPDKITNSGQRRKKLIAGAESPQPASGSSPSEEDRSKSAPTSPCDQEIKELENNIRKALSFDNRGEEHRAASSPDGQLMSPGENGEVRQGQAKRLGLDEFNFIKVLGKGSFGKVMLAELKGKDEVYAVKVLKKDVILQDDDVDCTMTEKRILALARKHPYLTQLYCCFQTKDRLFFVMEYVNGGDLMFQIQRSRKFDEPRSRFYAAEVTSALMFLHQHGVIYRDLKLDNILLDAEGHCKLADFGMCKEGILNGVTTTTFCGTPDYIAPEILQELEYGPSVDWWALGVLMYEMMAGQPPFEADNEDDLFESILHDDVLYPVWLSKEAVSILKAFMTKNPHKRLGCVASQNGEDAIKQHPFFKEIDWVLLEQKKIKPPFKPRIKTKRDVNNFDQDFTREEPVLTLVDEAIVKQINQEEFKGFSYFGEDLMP

COc1ccc(COc2ccc(Cc3cnc(N)nc3N)cc2OC)cc1  remaining signal (cell-free assay; 0.5 µM): 95.7%
CN(C)CC#Cc1ccc(OCCCc2sc(N3CCc4cccc(C(=O)Nc5nc6ccccc6s5)c4C3)nc2C(=O)O)c(F)c1  remaining binding (cell-free assay; competition with immobilised ligand; 1 µM): 100%
CCCS(=O)(=O)Nc1ccc(F)c(C(=O)c2c[nH]c3ncc(-c4ccc(Cl)cc4)cc23)c1F  inhibition (enzyme activity; inhibitor; 1 µM): < 10%
CCN(CC)c1ccc(C2=NNC(=O)CC2C)cc1[N+](=O)[O-] (centres unmarked)  remaining activity (enzyme activity; inhibitor; 10 µM): 95%
CC(C)c1ccc(NC(=O)c2cccs2)c(-c2nc3ccccc3[nH]c2=O)c1  activity vs control (enzyme activity; inhibitor; 1 µM): 109%
Cc1nc(Cc2cccc(C(F)(F)F)c2)sc1-c1ccc(C(N)=O)nc1  remaining binding (cell-free assay; competition with immobilised ligand; 1 µM): 100%
Cc1cnc(NC2CCOCC2)nc1-n1cnc(C(=O)NC(CN)c2cc(F)cc(Cl)c2)c1 (centres unmarked)  remaining activity (enzyme activity; inhibitor; radiometric; 1 µM): 91%
O=C(CSc1nc2nccnc2c(=O)n1CCc1ccccc1)Nc1nccs1  inhibition (enzyme activity; inhibitor; 10 µM): -23%
CN(C)c1ncnc(-c2ccc3nc(Nc4cc(CN5CCN(C(=O)CC(F)(F)F)CC5)ccn4)[nH]c3c2)c1Cl  remaining binding (cell-free assay; competition with immobilised ligand; 1 µM): 100%
CC(C)(C)c1nc(-c2cccc(NS(=O)(=O)c3c(F)cccc3F)c2F)c(-c2ccnc(N)n2)s1  remaining activity (enzyme activity; inhibitor; radiometric; 1 µM): 132%
CN(C)C[C@H]1CCn2c(c(C3=C(c4cn(C)c5ccccc45)C(=O)NC3=O)c3ccccc32)C1  remaining signal (cell-free assay; 0.5 µM): 2.73%
Nc1c(C(=O)NCc2ccc(C(=O)NCCCC3CCCCC3)cc2)cnn1-c1ccccc1  remaining binding (cell-free assay; competition with immobilised ligand; 0.1 µM): 100%
CC/C(=N\NC(=O)NCc1cccc(O)c1)c1ccc(O)c(C)c1O  inhibition (enzyme activity; inhibitor; 0.1 µM): 19.6%
Cc1ccc(-n2nc(C(C)(C)C)cc2NC(=O)Nc2ccc(OCCN3CCOCC3)c3ccccc23)cc1  inhibition (enzyme activity; inhibitor; 10 µM): 16%
Cc1ccc(C(=O)Nc2ccc(CN3CCN(C)CC3)c(C(F)(F)F)c2)cc1C#Cc1cnc2cccnn12  remaining activity (enzyme activity; 23.5 nM): 77%
COc1ccc2c(c1)O[C@H](c1ccc(OC)c(OC)c1)C[C@@H]2NC(=O)C1(c2ccc3c(c2)OC(F)(F)O3)CC1  remaining binding (cell-free assay; competition with immobilised ligand; 1 µM): 90%
O=C(Nc1cnn(-c2csc(C(=O)NC3COC3)c2)c1)Nc1ccccc1Cl  remaining activity (enzyme activity; inhibitor; 5 µM): 102%
